# Measurements: ChEMBL document CHEMBL4145611, “Discovery of Marinoquinolines as Potent and Fast-Acting Plasmodium falciparum Inhibitors with in Vivo Activity” (J Med Chem, 2018)
# The source made the active and inactive calls. The rule behind the calls is not given here.
# Assays:
# [1] = system: HepG2; assay: Cytotoxicity against human HepG2 cells assessed as reduction in cell viability after 24 hrs by MTT assay; assay type: cell-based; conditions: HepG2, 24 h
# Method in brief: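 HepG2 cells in RPMI-1640 with 10% heat-inactivated serum, seeded 5×10^3 per well, allowed to adhere 18 h at 37 °C, then exposed to compound (400–6.2 µM) for 24 h at 37 °C, 5% CO2. MTT (5 mg/mL) for 3 h, formazan dissolved in DMSO, absorbance 570 nm with 630 nm background; viability as percent of untreated control.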
# [2] = system: Plasmodium falciparum; assay: Plasmodicidal activity against Plasmodium falciparum 3D7A infected in erythrocytes assessed as parasite survival at 10 times IC50 pre-incubated for 24 hrs followed by compound washout and measured after 24 hrs by […] incorporation assay (reference value: 100%); assay type: functional
# [3] = system: Plasmodium falciparum; assay: Plasmodicidal activity against Plasmodium falciparum 3D7A infected in erythrocytes assessed as parasite survival at 10 times IC50 pre-incubated for 48 hrs followed by compound washout and measured after 24 hrs by […] incorporation assay (reference value: 100%); assay type: functional
# [4] = system: Plasmodium berghei; assay: Antiplasmodial activity against Plasmodium berghei NK65 infected in Swiss mouse assessed as reduction in parasitemia at 20 mg/kg, po administered via gavage for 3 consecutive days post infection measured on day 5 post infection relative to control; assay type: functional; set-up: scale not given: the % may be the effect or the level left
# Method in brief: (§1)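 P. berghei NK65 suppressive test: adult Swiss outbred mice (20±2 g) inoculated ip with 1×10^5 infected red cells, randomized to groups, dosed daily for three days by oral gavage or ip injection with test compound at 50 mg/kg in 3% (v/v) DMSO; CQ 20 mg/kg and vehicle groups in parallel. Giemsa-stained tail-blood smears on days 5, 7, 9; inhibition = [(C−T)/C]×100 versus untreated control.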
# [5] = system: Plasmodium berghei; assay: Antiplasmodial activity against Plasmodium berghei NK65 infected in Swiss mouse assessed as reduction in parasitemia at 20 mg/kg, ip administered for 3 consecutive days post infection measured on day 5 post infection relative to control; assay type: functional; set-up: scale not given: the % may be the effect or the level left; method in brief: as §1
# [6] = system: Plasmodium berghei; assay: Antiplasmodial activity against Plasmodium berghei NK65 infected in Swiss mouse assessed as reduction in parasitemia at 20 mg/kg, po administered via gavage for 3 consecutive days post infection measured on day 7 post infection relative to control; assay type: functional; set-up: scale not given: the % may be the effect or the level left; method in brief: as §1
# [7] = system: Plasmodium berghei; assay: Antiplasmodial activity against Plasmodium berghei NK65 infected in Swiss mouse assessed as reduction in parasitemia at 20 mg/kg, ip administered for 3 consecutive days post infection measured on day 7 post infection relative to control; assay type: functional; set-up: scale not given: the % may be the effect or the level left; method in brief: as §1
# [8] = system: Plasmodium berghei; assay: Antiplasmodial activity against Plasmodium berghei NK65 infected in Swiss mouse assessed as reduction in parasitemia at 20 mg/kg, po administered via gavage for 3 consecutive days post infection measured on day 9 post infection relative to control; assay type: functional; set-up: scale not given: the % may be the effect or the level left; method in brief: as §1
# [9] = system: Plasmodium berghei; assay: Antiplasmodial activity against Plasmodium berghei NK65 infected in Swiss mouse assessed as reduction in parasitemia at 20 mg/kg, ip administered for 3 consecutive days post infection measured on day 9 post infection relative to control; assay type: functional; set-up: scale not given: the % may be the effect or the level left; method in brief: as §1
# [10] = system: Plasmodium berghei; assay: Antiplasmodial activity against Plasmodium berghei NK65 infected in Swiss mouse assessed as assessed as mouse survival at 20 mg/kg, ip administered for 3 consecutive days post infection measured on day 9 post infection (reference value: 19 +/- 5 days); assay type: functional
# [11] = system: Plasmodium berghei; assay: Antiplasmodial activity against Plasmodium berghei NK65 infected in Swiss mouse assessed as assessed as mouse survival at 20 mg/kg, po administered via gavage for 3 consecutive days post infection measured on day 9 post infection (reference value: 19 +/- 5 days); assay type: functional
# [12] = system: Plasmodium falciparum; assay: Antiplasmodial activity against chloroquine-sensitive blood parasite forms of Plasmodium falciparum 3D7 infected in RBC by SYBR green assay; assay type: functional, organism-based; conditions: 3D7, Erythrocyte
# Method in brief: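 3D7 blood-stage cultures, sorbitol-synchronized twice beforehand, used at 5-10% parasitemia with >80% rings, diluted to 0.5% parasitemia and 2% hematocrit with graded compound (0.05% DMSO), triplicate; artesunate and chloroquine controls. SYBR green I lysis-buffer fluorescence at 485/535 nm; IC50 from curve fit relative to drug-free medium.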
# [13] = system: Plasmodium falciparum; assay: Antiplasmodial activity against chloroquine-sensitive asynchronous form of Plasmodium falciparum 3D7 infected in RBC after 72 hrs by SYBR green assay; assay type: functional, organism-based; conditions: 3D7, Erythrocyte
# Method in brief: (§2)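 Sorbitol-synchronized 3D7 cultures of each stage (or asynchronous) diluted to 0.5% parasitemia, 2% hematocrit, exposed to graded compound concentrations (0.05% DMSO) for 72 h in triplicate. Read-out: lysis buffer (20 mM Tris pH 7.5, 5 mM EDTA, 0.008% saponin, 0.08% Triton X-100) with SYBR green I 1:20000, fluorescence 485/535 nm, uninfected erythrocytes as background; IC50 by curve fitting versus drug-free growth.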
# [14] = system: Plasmodium falciparum; assay: Antiplasmodial activity against chloroquine-sensitive ring form of Plasmodium falciparum 3D7 infected in RBC after 72 hrs by SYBR green assay; assay type: functional, organism-based; conditions: 3D7, Erythrocyte; method in brief: as §2
# [15] = system: Plasmodium falciparum; assay: Antiplasmodial activity against chloroquine-sensitive trophozoite form of Plasmodium falciparum 3D7 infected in RBC after 72 hrs by SYBR green assay; assay type: functional, organism-based; conditions: 3D7, Erythrocyte; method in brief: as §2
# [16] = system: Plasmodium falciparum; assay: Antiplasmodial activity against chloroquine-sensitive schizont form of Plasmodium falciparum 3D7 infected in RBC after 72 hrs by SYBR green assay; assay type: functional, organism-based; conditions: 3D7, Erythrocyte; method in brief: as §2
# [17] = system: Plasmodium falciparum; assay: Antiplasmodial activity against chloroquine/pyrimethamine/sulfadoxine-resistant blood parasite forms of Plasmodium falciparum K1 infected in RBC by SYBR green assay; assay type: functional, organism-based; conditions: K1, Erythrocyte
# Method in brief: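 Sorbitol-synchronised K1 culture, mostly rings, at 0.5% parasitemia and 2% hematocrit exposed to serial compound dilutions (0.05% DMSO) in triplicate. Cells lysed with Tris/EDTA/saponin/Triton buffer containing SYBR green I; fluorescence read at 485/535 nm, uninfected erythrocytes as background. IC50 from curve fit versus drug-free growth.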
# [18] = system: Plasmodium falciparum; assay: Antiplasmodial activity against early ring stage form of Plasmodium falciparum assessed as induction of alterations in parasite morphology at 10 times IC50 concentration after 8 to 16 hrs by microscopic analysis; assay type: functional, organism-based
# [19] = system: Plasmodium falciparum; assay: (§3) Antiplasmodial activity against of male Plasmodium falciparum NF54 gametocytes assessed as inhibition of xanthurenic acid-stimulated gamete formation at 1 uM preincubated for 24 to 48 hrs followed by xanthurenic acid stimulation and measured after 20 mins by automated time-lapse microscopy relative to control; assay type: functional
# Method in brief: (§4)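 Mature NF54 gametocytes exposed to 1 µM compound (DMSO ≤0.25%) for 24 or 48 h, then activated by cooling 37→26 °C with 2.5 µM xanthurenic acid. Male: exflagellation by automated time-lapse microscopy at 20 min, three readings per well. Female: after 24 h at 26 °C, Cy3 anti-Pfs25 staining, four fields counted. Inhibition versus DMSO and 20 µM Gentian Violet controls; four independent repeats.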
# [20] = system: Plasmodium falciparum; assay: as §3, with “female” for “male”; assay type: functional; method in brief: as §4
# [21] = system: Plasmodium berghei; assay: Antiplasmodial activity against liver stage of luciferase-expressing transgenic Plasmodium berghei sporozoites infected in human HepG2 cells administered 18 hrs before infection and measured after 48 hrs by luciferase reporter gene assay; assay type: functional, organism-based
# Method in brief: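 HepG2 cells (3×10^3) plated overnight; compound (10^-4 to 10^-9 M) added 18 h before infection with 1×10^5 freshly isolated luciferase-expressing P. berghei sporozoites from Anopheles stephensi salivary glands; culture 48 h, luciferase activity taken as parasite viability; atovaquone positive control.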
# [22] = system: Plasmodium falciparum; assay: Antiplasmodial activity against early ring stage of Plasmodium falciparum assessed as increase in free heme levels after 32 hrs by UV-Vis spectrophotometry; assay type: functional, organism-based
# [23] = system: Plasmodium falciparum; assay: Antiplasmodial activity against early ring stage of Plasmodium falciparum assessed as decrease in hemozoin accumulation after 32 hrs by UV-Vis spectrophotometry; assay type: functional, organism-based
# [24] = system: Mus musculus; assay: Toxicity in Swiss mouse assessed as survival at 1000 mg/kg, po measured up to 30 days; assay type: organism-based; conditions: in vivo, 720 h
# Method in brief: (§5)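 Single 1000 mg/kg dose given to mice by gavage or ip injection, 3 mice per group. Survival and body weight followed against untreated controls over 30 days of observation.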
# [25] = system: Mus musculus; assay: Toxicity in Swiss mouse assessed as effect on body weight at 1000 mg/kg, po measured after 30 days; assay type: organism-based; conditions: in vivo, 720 h; method in brief: as §5
# [26] = system: Plasmodium berghei; assay: Antiplasmodial activity against Plasmodium berghei NK65 infected in Swiss mouse assessed as reduction in parasitemia at 50 mg/kg, po administered via gavage for 3 consecutive days post infection measured on day 5 post infection relative to control; assay type: functional; set-up: scale not given: the % may be the effect or the level left; method in brief: as §1
# [27] = system: Plasmodium berghei; assay: Antiplasmodial activity against Plasmodium berghei NK65 infected in Swiss mouse assessed as reduction in parasitemia at 50 mg/kg, ip administered for 3 consecutive days post infection measured on day 5 post infection relative to control; assay type: functional; set-up: scale not given: the % may be the effect or the level left; method in brief: as §1
# [28] = system: Plasmodium berghei; assay: Antiplasmodial activity against Plasmodium berghei NK65 infected in Swiss mouse assessed as reduction in parasitemia at 50 mg/kg, po administered via gavage for 3 consecutive days post infection measured on day 9 post infection relative to control; assay type: functional; set-up: scale not given: the % may be the effect or the level left; method in brief: as §1
# [29] = system: Plasmodium berghei; assay: Antiplasmodial activity against Plasmodium berghei NK65 infected in Swiss mouse assessed as reduction in parasitemia at 50 mg/kg, ip administered for 3 consecutive days post infection measured on day 9 post infection relative to control; assay type: functional; set-up: scale not given: the % may be the effect or the level left; method in brief: as §1
# [30] = system: Plasmodium berghei; assay: Antiplasmodial activity against Plasmodium berghei NK65 infected in Swiss mouse assessed as mouse survival at 50 mg/kg, po administered for 3 consecutive days post infection measured on day 9 post infection (reference value: 19 +/- 5 days); assay type: functional
# [31] = system: Plasmodium berghei; assay: Antiplasmodial activity against Plasmodium berghei NK65 infected in Swiss mouse assessed as assessed as mouse survival at 50 mg/kg, ip administered via gavage for 3 consecutive days post infection measured on day 9 post infection (reference value: 19 +/- 5 days); assay type: functional
# [32] = system: Plasmodium berghei; assay: Antiplasmodial activity against Plasmodium berghei NK65 infected in Swiss mouse assessed as reduction in parasitemia at 50 mg/kg, po administered via gavage for 3 consecutive days post infection measured on day 7 post infection relative to control; assay type: functional; set-up: scale not given: the % may be the effect or the level left; method in brief: as §1
# [33] = system: Plasmodium berghei; assay: Antiplasmodial activity against Plasmodium berghei NK65 infected in Swiss mouse assessed as reduction in parasitemia at 50 mg/kg, ip administered for 3 consecutive days post infection measured on day 7 post infection relative to control; assay type: functional; set-up: scale not given: the % may be the effect or the level left; method in brief: as §1
# [34] = system: Mus musculus; assay: Toxicity in Swiss mouse assessed as survival at 1000 mg/kg, ip measured up to 30 days; assay type: organism-based; conditions: in vivo, 720 h; method in brief: as §5
# [35] = system: Mus musculus; assay: Toxicity in Swiss mouse assessed as effect on body weight at 1000 mg/kg, ip measured after 30 days; assay type: organism-based; conditions: in vivo, 720 h; method in brief: as §5
# [36] = system: Plasmodium falciparum; assay: Antiplasmodial activity against Plasmodium falciparum assessed as fractional inhibitory concentration index at IC50 concentration in presence of artesunate by isobologram plot analysis
smiles,measurement,setting,value
CCN(CC)CCCC(C)Nc1ccnc2cc(Cl)ccc12 (centres undefined) [CHLOROQUINE],EC50,[1],384000 nM
same,Survival,[2],16%
same,Survival,[3],8%
same,Activity,[4],100%
same,Activity,[5],100%
same,Activity,[6],100%
same,Activity,[7],100%
same,Activity,[8],100%
same,Activity,[9],100%
same,Survival,[10],>30 days
same,Survival,[11],>30 days
COc1ccc2c(c1)nc(-c1ccc(NC(=O)OC(C)(C)C)cc1)c1[nH]ccc12,IC50,[12]; read-out: IC50,39 nM
same,IC50,[12]; read-out: pIC50 (converted),39.8 nM
same,IC50,[13],33 nM
same,IC50,[14],39 nM
same,IC50,[15],50 nM
same,IC50,[16],28 nM
same,IC50,[17],41 nM
same,Activity,[18],Active
same,Survival,[2],14%
same,Survival,[3],6%
same,inhibition at 1 µM,[19],7%
same,inhibition at 1 µM,[20],2%
same,IC50,[21],76 nM
same,Activity,[22],Dose-dependent effect
same,Activity,[23],Dose-dependent effect
same,Activity,[24],Non-Toxic
same,Activity,[25],Non-Toxic
same,Activity,[26],62%
same,Activity,[27],61%
same,Activity,[28],55%
same,Activity,[29],58%
same,Survival,[30],25 days
same,Survival,[31],24 days
same,Activity,[32],54%
same,Activity,[33],34%
same,Activity,[34],Non-Toxic
same,Activity,[35],Non-Toxic
same,FIC,[36],1
